According to PubChem BioAssay AID1885 (Broad Institute, 2009):
In all, about 300,000 compounds went through this assay and about 4,400 (1.5%) were called active.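 The calls were made as follows: active = mean inhibition across valid replicates above about 55% (limit read from the data); inconclusive = mean below that limit but half or more replicates reach it; inactive = mean below it, under half of replicates reach it.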 The list comes from a sample in which actives are over-represented; it also holds similar structures and randomly drawn compounds.

Test: Trypanosoma cruzi replication blockers in host cells – luminescence, NIH3T3 host cells, primary screen (AID 1885);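 also: signal also drops with host cell toxicity which is not excluded here; 0% = plate median of DMSO wells and 100% = zero luminescence signal; higher percent means less beta-gal luminescence so fewer parasites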
Conditions: T. cruzi beta-gal in NIH3T3, luminescence, 90 h; active compounds read high; concentration not given here
Outline: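 System – NIH/3T3 host cells with β-galactosidase reporter T. cruzi · Doses – single 50 nL compound addition per well in DMSO · Reagent – 5000 T. cruzi trypomastigotes/well · Medium – Low-serum DMEM with 2% FBS · Timing – ≥90 h infection period, 3 h prior cell attachment · Evaluation – parasite load inhibition, % · Technique – GalScreen luminescence, 60 min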

Row | Structure (SMILES) | inhibition
1 | Cc1noc(C)c1CSCC(=O)Nc1ccc(Br)cc1Cl | 1.67% (inactive)
2 | O=C(NNS(=O)(=O)c1ccc(F)cc1)C1CCCCC1 | -13.6% (inactive)
3 | O=C(Cc1c(F)cccc1Cl)Nc1ncc([N+](=O)[O-])s1 | 50.4% (inactive)
4 | COc1cc(C(=O)Nc2oc(-c3ccccc3)c(-c3ccccc3)c2C#N)cc(OC)c1OC | 12.7% (inactive)
5 | Cc1ccc(-n2nc3ccc(NC(=O)/C=C/c4ccco4)cc3n2)cc1C | -97.4% (inactive)
6 | O=S(=O)(NCCS(=O)(=O)N1CCN(c2ccccc2)CC1)c1ccc(F)cc1 | -2.33% (inactive)
7 | Cc1cccc(/C=N/NC(=O)CNc2cccc3ccccc23)n1 | -0.344% (inactive)
8 | Cc1cccc(OCC(O)CN2CCN(CCN3C(=O)c4cccc5cccc(c45)C3=O)CC2)c1C (stereo not drawn) | 67.1% (active)
9 | Cc1cc(NC(=O)CCC2COc3ccccc3O2)no1 (stereo not drawn) | 1.39% (inactive)
10 | Cc1nn(C)cc1S(=O)(=O)N1CCN(c2ccc(F)cc2)CC1 | 2.42% (inactive)
11 | CCCCn1c(N)c(N(CCC(C)C)C(=O)c2ccc(COc3ccccc3)o2)c(=O)[nH]c1=O | 0.734% (inactive)
12 | Cc1ccc(Nc2nc(CSc3nnc(-c4ccncc4)n3-c3ccccc3C)cs2)cc1 | 57.4% (active)
13 | O=C(Nc1ccc(F)c([N+](=O)[O-])c1)C1CC(=O)N(Cc2ccccc2)C1 (stereo not drawn) | 11.3% (inactive)
14 | CCOc1ccc(NC(=O)CN(C)C(=O)c2c(C)noc2C)cc1OCC | 0.476% (inactive)
15 | COc1cccc(NC(=S)N(Cc2ccc(C)cc2)Cc2ccccn2)c1 | 78.1% (active)
16 | NC(N)=N/N=C/c1ccc(Cl)c([N+](=O)[O-])c1 | 60.6% (active)
17 | Cc1ccc(CN(Cc2cccnc2)C(=S)Nc2cc(Cl)ccc2C)cc1 | 77.2% (active)
18 | Cc1ccc(Cc2nnc(SCC(=O)Nc3ccc(C)cc3C)[nH]c2=O)cc1 | -8.53% (inactive)
19 | COc1ccc(C(CNC(=O)c2ccc(NS(=O)(=O)c3ccc(F)c(C)c3)cc2)N(C)C)cc1 (stereo not drawn) | 3.47% (inactive)
20 | O=C(CC1SC(N2CCCC2)=NC1=O)Nc1ccc(C(=O)NCCc2ccc(F)cc2)cc1 (stereo not drawn) | -6.73% (inactive)

Row | Structure (SMILES) | inhibition
21 | CCOc1ncccc1C(=O)NNC(=O)c1cccc(S(=O)(=O)Nc2ccccc2OC)c1 | 0.733% (inactive)
22 | CCOc1ccc(-n2c(SCC(=O)OC)nc3sc4c(c3c2=O)CCN(C)C4)cc1 | 5.98% (inactive)
23 | CCOc1ccc2ccccc2c1/C=N/NC(=O)c1c(C)cc(C)[nH]c1=O | 13.7% (inactive)
24 | Cc1c(C(=O)N2CCCC2)c(S(=O)(=O)NCC(C)c2ccccc2)c(C)n1C (stereo not drawn) | -5.32% (inactive)
25 | Cc1ccc(C(=O)NNC(=O)C(C)Oc2ccc3ccccc3c2)o1 (stereo not drawn) | -1.31% (inactive)
26 | CCc1cccc(C)c1NC(=O)COC(=O)CNC(=O)c1cccs1 | -15.5% (inactive)
27 | O=C(CNS(=O)(=O)c1ccccc1)N1CCN(C(=O)c2ccco2)CC1 | -1.99% (inactive)
28 | Cc1nc([N+](=O)[O-])nn1C12CC3CC(CC(Br)(C3)C1)C2 | 59.3% (active)
29 | CCCn1c(C2CCCN2c2nc(-c3ccc(OC)cc3)cs2)nc2ccccc21 (stereo not drawn) | -7.75% (inactive)
30 | CCCOc1ccc(NC(=O)C2OC3OC(C)(C)OC3C3OC(C)(C)OC23)cc1 (stereo not drawn) | 4.62% (inactive)
31 | CCC(=O)Nc1ccc2nn(-c3ccc(F)cc3)nc2c1 | 55.3% (active)
32 | CC(OC(=O)c1ccc(-n2cnnn2)cc1)C(=O)NCc1ccccc1 (stereo not drawn) | -10.5% (inactive)
33 | CC1(c2cccc([N+](=O)[O-])c2)CC(C)(C)N(C(=O)c2ccccc2)c2ccccc21 (stereo not drawn) | 37.9% (inactive)
34 | CCOc1ccc(OCc2cccc(C(=O)N(CC)CC)c2)cc1 | 14.3% (inactive)
35 | CCCCN(CCCC)CCCNC(=O)CN1C(=O)COc2ccc(S(=O)(=O)N3CCC(C)CC3)cc21 | 10.4% (inactive)
36 | OCC1(Cc2ccccc2)CCN(Cc2cc3ccccc3o2)CC1 | 16.6% (inactive)
37 | COc1ccc(-c2cc(C(F)(F)F)nc(S(C)(=O)=O)n2)cc1OC | 60.3% (active)
38 | CC1(C)CC(N2CCN(C(c3ccccc3)c3ccccc3)CC2)=CC(=[N+]2CCCCC2)C1 | 63.6% (active)
39 | O=C(c1cc(C(=O)N2CCN(c3ccc(F)cc3)CC2)cc([N+](=O)[O-])c1)N1CCN(c2ccc(F)cc2)CC1 | 45.8% (inactive)
40 | COc1ccc(-c2noc(COc3ccc(Cl)c(C)c3)n2)cc1 | -9.09% (inactive)

Row | Structure (SMILES) | inhibition
41 | O=C(NCCS(=O)(=O)N1CCN(c2ccc(F)cc2)CC1)c1ccc2c(c1)OCO2 | -12.2% (inactive)
42 | CCNS(=O)(=O)c1ccc(NC(=O)Nc2cccc(C(F)(F)F)c2)cc1 | 61.3% (active)
43 | Cc1ncn(C23CC4CC(CC(O)(C4)C2)C3)n1 | 5.6% (inactive)
44 | CCn1c(=N)n(CC(=O)c2cccc(OC)c2)c2ccccc21 | 7.38% (inactive)
45 | OC(COc1cccc2ccccc12)CN1CCN(c2ccccn2)CC1 (stereo not drawn) | -13.7% (inactive)
46 | CCCCn1c(N)c(N(CCOC)C(=O)c2cccc(S(=O)(=O)N3CCCCC3)c2)c(=O)[nH]c1=O | -8.61% (inactive)
47 | CCOC(=O)C1=C(C)Nc2sc(C(=O)c3ccc(Br)cc3)c(N)c2C1c1ccc(C(=O)OC)cc1 (stereo not drawn) | 76.1% (active)
48 | COc1ccc(CN2CC[C@H]3C=CC[C@@H](C(=O)N4CCOCC4)[C@H]3C2=O)cc1OC | 0.915% (inactive)
49 | COc1ccc(C)cc1Nc1n[n+](-c2ccccc2)c(-c2cccc(Cl)c2Cl)s1 | 61.2% (active)
50 | CCOC(=O)c1sc(=S)n2c1[nH]c(=O)c1ccc(C(=O)OC)cc12 | 4.87% (inactive)
51 | CCCCNC(=O)N1CCCC(N(C)CCc2ccc(OC)c(OC)c2)C1 (stereo not drawn) | 37.8% (inactive)
52 | Brc1cnc2ccccc2c1N1CCCCC1 | 0.276% (inactive)
53 | Cc1ccc(NC(=O)CSc2cccc3cccnc23)c(C)c1 | 26.2% (inactive)
54 | Cc1cc(C)nc(N/N=C/c2ccc([N+](=O)[O-])o2)n1 | 26.9% (inactive)
55 | COC(=O)c1cc(S(=O)(=O)N2CCN(c3cc(C)ccc3C)CC2)c[nH]1 | 0.9% (inactive)
56 | CSCCC(NC(=O)COc1ccccc1)C(=O)OCCOc1ccc(F)cc1 (stereo not drawn) | -11.5% (inactive)
57 | CC(=O)Nc1nc2ccccc2n1Cc1ccc(C)cc1 | 79.7% (active)
58 | O=S(=O)(Nc1ccc(O)c2ccccc12)c1ccc(OC(F)(F)F)cc1 | 8.4% (inactive)
